Data set [1] in a line: Non-compartmental pharmacokinetics. Format: in vivo, human. The gist of the method:
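Patients took oral drug twice daily, continuously, at 50–500 mg BID. Plasma parent drug and active metabolite M8 were measured by a validated assay. Parameters were derived non-compartmentally on day 1 and reported as geometric mean (SD). Accumulation indices for Cmax and AUC0–8 were compared with theoretical values from D1 half-lives. Dose proportionality was tested on day-1 Cmax and AUC0-inf (95% CI of coefficient including 1).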

A further data set has as its system ovarian cancer. To be noted: phase II single-agent, ovarian cancer ref 46; cited from earlier work.
The mark [2] stands for this setting: geometric mean (standard deviation).

These results are taken from paper PMC9116722 (Cancer chemotherapy and pharmacology, 2022).

Regarding `C[C@]1(c2nc3c(C(N)=O)cccc3[nH]2)CCCN1` [veliparib], the PK dose dependence result in data set [1] (50-500 mg BID) is “linear with dose”. Further, the theoretical accumulation index in data set [1] (calculated from D1 half-lives, geometric mean (SD)) was 1.34 (1.12). Also, in data set [1] (setting [2]), the “accumulation index for AUC0–8” value was 1.30 (1.29) and the “accumulation index for Cmax” value is 1.24 (1.37). The Vd/F in data set [1] (human, in vivo, oral) was determined as 123 L. Also, the Cl/F in data set [1] (non-compartmental, current study) is 15.9 (1.40) L/h. Besides, the response rate in the data set on ovarian cancer was 26%.

A word on the Vd/F: it is the volume of distribution divided by bioavailability.
